Data taken from ChEMBL document CHEMBL1130128, “Antipsoriatic anthrones with modulated redox properties. 4. Synthesis and biological activity of novel 9,10-dihydro-1,8-dihydroxy-9-oxo-2-anthracenecarboxylic and -hydroxamic acids” (J Med Chem, 1997).
pIC50: −log10 of the molar value.

What was measured:
[1] = Antioxidant activity, measuring Deoxyribose degradation (DD) as a measure of hydroxyl radical formation.
How it was run: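 Deoxyribose assay: 2-deoxy-D-ribose incubated with 75 μM test compound; hydroxyl-radical generation read as malondialdehyde release, expressed as μmol MDA/mmol deoxyribose; compared with control.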

HaCaT [2] = test: Antiproliferative activity (AA) against HaCaT keratinocytes.; assay type: functional, cell-based; conditions: Homo sapiens
[3] = biological target: T1, Arachidonate 5-lipoxygenase (Bos taurus, UniProt Q9BEG3); test: 5-LO inhibitory activity, measured by production of 5-hydroxyeicosatetraenoic acid (5-HETE) and leukotriene B4 (LTB4) in bovine polymorphonuclear leukocytes; assay type: functional, cell-based
T1 sequence (Q9BEG3 whole entry): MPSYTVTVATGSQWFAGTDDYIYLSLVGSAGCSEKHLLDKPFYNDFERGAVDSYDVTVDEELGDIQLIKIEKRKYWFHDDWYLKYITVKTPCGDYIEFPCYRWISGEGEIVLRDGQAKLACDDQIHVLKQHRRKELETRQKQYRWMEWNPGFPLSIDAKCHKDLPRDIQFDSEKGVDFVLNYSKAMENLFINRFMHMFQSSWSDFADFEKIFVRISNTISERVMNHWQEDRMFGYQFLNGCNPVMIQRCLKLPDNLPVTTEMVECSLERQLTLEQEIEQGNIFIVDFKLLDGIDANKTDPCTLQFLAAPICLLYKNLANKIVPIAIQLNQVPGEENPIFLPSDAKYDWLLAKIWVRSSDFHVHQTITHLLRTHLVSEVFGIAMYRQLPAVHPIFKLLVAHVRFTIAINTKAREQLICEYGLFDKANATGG

HaCaT [4] = test: Cytotoxicity of LDH release in HaCaT cells; assay type: functional, Homo sapiens; design: unit: mU
How it was run: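 HaCaT cells treated with 2 μM test compound; plasma membrane damage measured as lactate dehydrogenase activity released into culture medium, in mU; N = 3; compared with vehicle control.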

DD [1]	pIC50 [3]	Structure (SMILES)	pIC50 (HaCaT [2])	LDH (HaCaT [4])
< 0.15 µmol/mmol	–	O=C(O)c1ccc(Cc2ccc3c(c2O)C(=O)c2c(O)cccc2C3)cc1	–	–
–	< 4.52	COC(=O)Cc1ccc2c(c1O)C(=O)c1c(O)cccc1C2	6.30	–
1.34 µmol/mmol	5.70	O=C(O)c1ccc(C(=O)c2ccc3c(c2O)C(=O)c2c(O)cccc2C3)cc1	< 5.30	–
1.67 µmol/mmol	5.40	O=C(CCc1ccc2c(c1O)C(=O)c1c(O)cccc1C2)NO	5.89	–
0.54 µmol/mmol	< 4.52	COC(=O)C(c1ccc2c(c1O)C(=O)c1c(O)cccc1C2)C(C)C (stereo unspecified)	5.82	–
0.33 µmol/mmol	< 4.52	COC(=O)CCCc1ccc2c(c1O)C(=O)c1c(O)cccc1C2	5.96	–
0.92 µmol/mmol	5.40	CN(O)C(=O)c1ccc(C(=O)c2ccc3c(c2O)C(=O)c2c(O)cccc2C3)cc1	5.74	–
< 0.15 µmol/mmol	< 4.52	COC(=O)C(Cc1ccccc1)c1ccc2c(c1O)C(=O)c1c(O)cccc1C2 (stereo unspecified)	5.74	–
0.86 µmol/mmol	5.30	CC(C)C(C(=O)N(C)O)c1ccc2c(c1O)C(=O)c1c(O)cccc1C2 (stereo unspecified)	5.82	135 MU
2.61 µmol/mmol	4.74	O=C(O)CCCc1ccc2c(c1O)C(=O)c1c(O)cccc1C2	< 5.30	–
–	4.46	CCCCOc1ccc(CC(=O)NO)cc1 [BUFEXAMAC]	< 5.30	135 MU
1.3 µmol/mmol	–	CC(C(=O)NO)c1ccc2c(c1O)C(=O)c1c(O)cccc1C2 (stereo unspecified)	5.70	–
–	< 4.52	COC(=O)CCc1ccc2c(c1O)C(=O)c1c(O)cccc1C2	6.10	–
3.25 µmol/mmol	–	O=C1c2c(O)cccc2Cc2ccc(C(Cc3ccccc3)C(=O)O)c(O)c21 (stereo unspecified)	< 5.30	–
1.04 µmol/mmol	5.40	O=C1c2c(O)cccc2Cc2ccc(C(Cc3ccccc3)C(=O)NO)c(O)c21 (stereo unspecified)	5.82	–
–	< 4.52	COC(=O)C(C)c1ccc2c(c1O)C(=O)c1c(O)cccc1C2 (stereo unspecified)	6.10	–

Continued, compound first:

Structure (SMILES)	DD [1]	pIC50 [3]	pIC50 (HaCaT [2])	LDH (HaCaT [4])
O=C(NO)c1ccc(Cc2ccc3c(c2O)C(=O)c2c(O)cccc2C3)cc1	–	5.30	5.96	–
O=C(O)CCc1ccc2c(c1O)C(=O)c1c(O)cccc1C2	2.67 µmol/mmol	4.72	< 5.30	–
O=C1c2c(O)cccc2Cc2cccc(O)c21 [ANTHRALIN]	2.89 µmol/mmol	–	6.22	294 MU
O=C(Cc1ccc2c(c1O)C(=O)c1c(O)cccc1C2)NO	1.89 µmol/mmol	5.22	5.74	–
O=C(O)CCCCc1ccc2c(c1O)C(=O)c1c(O)cccc1C2	2.62 µmol/mmol	4.89	< 5.30	–
COC(=O)CCCCc1ccc2c(c1O)C(=O)c1c(O)cccc1C2	0.62 µmol/mmol	< 4.52	5.74	146 MU
O=C1c2c(O)cccc2Cc2ccc(C(CCc3ccccc3)C(=O)O)c(O)c21 (stereo unspecified)	2.47 µmol/mmol	5.70	< 5.30	142 MU
CC(C)C(C(=O)NO)c1ccc2c(c1O)C(=O)c1c(O)cccc1C2 (stereo unspecified)	1.66 µmol/mmol	5.22	5.82	192 MU
COC(=O)c1ccc(Cc2ccc3c(c2O)C(=O)c2c(O)cccc2C3)cc1	< 0.15 µmol/mmol	< 4.52	–	–
O=C(O)CCCCCc1ccc2c(c1O)C(=O)c1c(O)cccc1C2	2.29 µmol/mmol	5.00	< 5.30	–
COC(=O)C(CCc1ccccc1)c1ccc2c(c1O)C(=O)c1c(O)cccc1C2 (stereo unspecified)	0.28 µmol/mmol	< 4.52	5.89	142 MU
CN(O)C(=O)CCCc1ccc2c(c1O)C(=O)c1c(O)cccc1C2	1.5 µmol/mmol	–	–	181 MU
CC(C(=O)O)c1ccc2c(c1O)C(=O)c1c(O)cccc1C2 (stereo unspecified)	–	4.77	< 5.30	–
CC(C)C(C(=O)O)c1ccc2c(c1O)C(=O)c1c(O)cccc1C2 (stereo unspecified)	3.58 µmol/mmol	–	< 5.30	128 MU
CN(O)C(=O)CCCCCc1ccc2c(c1O)C(=O)c1c(O)cccc1C2	–	6.40	6.15	–
O=C(CCCc1ccc2c(c1O)C(=O)c1c(O)cccc1C2)NO	1.46 µmol/mmol	5.52	5.82	–
O=C(CCCCc1ccc2c(c1O)C(=O)c1c(O)cccc1C2)NO	1.38 µmol/mmol	5.70	5.70	135 MU
COC(=O)c1ccc(C(=O)c2ccc3c(c2O)C(=O)c2c(O)cccc2C3)cc1	–	< 4.52	5.74	–
CN(O)C(=O)Cc1ccc2c(c1O)C(=O)c1c(O)cccc1C2	1.67 µmol/mmol	6.00	6.10	150 MU
CC(C(=O)N(C)O)c1ccc2c(c1O)C(=O)c1c(O)cccc1C2 (stereo unspecified)	1.57 µmol/mmol	5.22	5.82	142 MU
O=C(O)Cc1ccc2c(c1O)C(=O)c1c(O)cccc1C2	3.74 µmol/mmol	4.66	< 5.30	–
CN(O)C(=O)CCc1ccc2c(c1O)C(=O)c1c(O)cccc1C2	0.92 µmol/mmol	–	–	135 MU
CN(O)C(=O)C(Cc1ccccc1)c1ccc2c(c1O)C(=O)c1c(O)cccc1C2 (stereo unspecified)	1.68 µmol/mmol	5.30	6.05	–
COC(=O)CCCCCc1ccc2c(c1O)C(=O)c1c(O)cccc1C2	–	< 4.52	5.80	142 MU
CN(O)C(=O)CCCCc1ccc2c(c1O)C(=O)c1c(O)cccc1C2	1.36 µmol/mmol	–	–	124 MU
